The test system of one assay is HeLa. The experiment in a line: Inhibitory concentration in HeLa cells. The assay is classed as functional, cell-based. To be noted: Homo sapiens. The method, boiled down:
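HeLa viability assay. Low-passage HeLa (passage 10–20) treated with compounds at 0, 1, 3, 10 and 100 µM; viability read out. Values given as mean with standard deviation, n = 4.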

Another assay deals with ZR-75-1. The experiment in a line: Inhibitory concentration in ZR-75-1 cells. The class given is functional, cell-based. To be noted: Homo sapiens. The method, boiled down: (§1)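 XTT viability: MCF7 grown in DMEM/10% FBS with 10^-10 M insulin, 1 mM pyruvate, glutamine; ZR75-1 in RPMI/10% FBS with HEPES, 1 mM pyruvate, glutamine. 1000 cells/well seeded in triplicate, compounds at final 0, 1, 10 and 100 µM for 3 days. Then XTT (1 mg/mL) with 0.025 mM PMS added for 4 h. OD450 read, blank wells subtracted.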

The next assay deals with MCF7S. The experiment in a line: Inhibitory concentration in MCF-7 cells. The assay is classed as functional, cell-based. To be noted: Homo sapiens. The method, boiled down: as §1
The next assay deals with Bcl-2-like protein 1 (Homo sapiens, UniProt Q07817). The experiment in a line: Inhibitory concentration against Bcl-xl.
Bcl-2-like protein 1, sequence (Q07817 whole entry): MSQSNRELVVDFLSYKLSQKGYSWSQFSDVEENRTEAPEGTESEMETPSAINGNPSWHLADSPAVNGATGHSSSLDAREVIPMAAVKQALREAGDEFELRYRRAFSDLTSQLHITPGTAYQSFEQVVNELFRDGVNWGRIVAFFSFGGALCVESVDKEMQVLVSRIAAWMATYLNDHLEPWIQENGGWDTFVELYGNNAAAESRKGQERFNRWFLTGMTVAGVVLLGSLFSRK

The record followed here is ChEMBL document CHEMBL1144902, “Discovery, characterization, and structure-activity relationships studies of proapoptotic polyphenols targeting B-cell lymphocyte/leukemia-2 proteins” (J Med Chem, 2003).

The structures appear in SMILES notation. Where only a bound is given, the exact number is not on record here.

`COc1c(O)cc2cccc(OC)c(=O)c2c1OC` showed a half-maximal inhibitory concentration (IC50) in the assay on HeLa greater than 100 µM.
On the same count and under the same terms, next, `COc1cc2cccc(OC)c(=O)c2c(OC)c1OC`: greater than 100 µM.
With `CCOC(=O)c1cc(O)c(=O)c2cc(O)c(O)cc2c1`, the concentration for half-maximal inhibition (IC50) with ZR-75-1 came to 50 µM; with HeLa it was 51.5 µM.
In the assay with HeLa, `COC(=O)c1cc(O)c(=O)c2cc(O)c(O)cc2c1` displayed an IC50 of 30 µM.
In turn, `O=C(O)c1cc(O)c(=O)c2cc(O)c(O)cc2c1` returned an IC50 in the assay with HeLa of 22.9 µM.
Take `Cc1cc2c(C(C)C)c(O)c(O)c(C=O)c2c(O)c1-c1c(C)cc2c(C(C)C)c(O)c(O)c(C=O)c2c1O` [GOSSYPOL]: the values for the IC50 in the assay on ZR-75-1, in the assay with MCF7S and at Bcl-2-like protein 1 were 8.4 µM, 13.2 µM and 0.5 µM, respectively.
`O=c1c(O)cccc2cc(O)c(O)c(O)c12` [PURPUROGALLIN] came in with an IC50 in the assay on HeLa of 6.5 µM.

As a reminder, the IC50 is the concentration that gives 50% inhibition. A lower IC50 goes with greater potency in that assay.
